Measurements from paper PMC11740949 (Bioconjugate Chemistry, 2024).

Target: T1, recombinant murine FAP (Mus musculus, UniProt P97321)
T1 sequence (P97321 1-761): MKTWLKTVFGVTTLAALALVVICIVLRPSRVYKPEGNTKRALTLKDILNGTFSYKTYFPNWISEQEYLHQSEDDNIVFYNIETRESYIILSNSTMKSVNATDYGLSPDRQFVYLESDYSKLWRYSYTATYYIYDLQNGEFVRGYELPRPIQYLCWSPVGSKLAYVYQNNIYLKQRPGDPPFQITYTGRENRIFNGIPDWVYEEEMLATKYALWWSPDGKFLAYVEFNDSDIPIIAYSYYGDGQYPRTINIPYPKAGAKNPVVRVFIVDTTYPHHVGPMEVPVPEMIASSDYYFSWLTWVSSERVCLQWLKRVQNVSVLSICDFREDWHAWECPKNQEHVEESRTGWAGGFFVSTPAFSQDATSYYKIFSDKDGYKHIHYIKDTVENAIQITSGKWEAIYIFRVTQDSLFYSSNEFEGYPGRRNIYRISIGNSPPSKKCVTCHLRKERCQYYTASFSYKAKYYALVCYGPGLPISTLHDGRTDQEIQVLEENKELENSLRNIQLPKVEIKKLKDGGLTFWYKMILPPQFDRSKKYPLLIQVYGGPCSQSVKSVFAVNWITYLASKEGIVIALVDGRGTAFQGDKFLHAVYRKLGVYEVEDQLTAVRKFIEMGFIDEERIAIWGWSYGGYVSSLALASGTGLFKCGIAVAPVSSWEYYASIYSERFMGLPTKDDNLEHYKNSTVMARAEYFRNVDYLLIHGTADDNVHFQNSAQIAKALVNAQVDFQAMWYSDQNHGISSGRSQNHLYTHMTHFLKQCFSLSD
Assay: FAP inhibition assay with fluorogenic substrate Z-Gly-Pro-AMC
Assay type: biochemical
Conditions: three-parameter fit
In short: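 Recombinant mouse FAP at 0.01 μg/100 μL in 50 mM Tris, 1.0 M NaCl, 0.1% BSA (w/v), pH 7.5. Test compound was serially diluted 1:5 (10 pM–10 μM) and preincubated with the enzyme for 30 min at 37 °C. Z-Gly-Pro-AMC was then added (10 μL of a 100 μM solution) for 60 min at 37 °C, and fluorescence was read at Ex 380/Em 460. Activity was scaled to no-inhibitor and no-enzyme wells, and IC50 came from a three-parameter inhibitor-vs-response fit.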

IC50: 0.59 nM
Structure (SMILES): N#C[C@@H]1CC(F)(F)CN1C(=O)CNC(=O)c1ccnc2ccc(OCCCN3CCN(C(=O)CN4CCN(CC(=O)O)CCN(CC(=O)O)CCN(CC(=O)O)CC4)CC3)cc12 [FAPi-4]
